MEX-5 binding: C. elegans MEX-5 TCR-2 RNA binding activity; 0.38% of 300,000 active; Q9XUB2; MEX-5/FITC-TCR2 RNA binding, fluorescence polarization; active compounds read low; activity score (negative = inhibition of binding), % at 10 µM;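 active means inhibition past about -25% in most replicates, and total fluorescence under double the plate's negative control median, limit read from the data; inconclusive means replicates evenly split on the limit, or fluorescence at least double controls; inactive means too little inhibition in most replicates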;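 further: 0% = DMSO and -100% = 5 µM competing unlabeled TCR2 RNA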
Runt-CBFb FRET: blocks binding of human RUNX1 Runt domain to CBFb. 0.46% of 220,000 active. Cerulean-Runt/Venus-CBFb FRET ratio 530/480, 1 h. inhibition, % at 20 µM. AID 1496;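 active means inhibition over about 50% at 20 µM in the single-dose screen, limit read from the data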;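 further: 0% = DMSO wells and 100% = excess unlabeled CBFb competitor control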
Target sequence (Q01196 whole entry, looked up, the tested form may be a part): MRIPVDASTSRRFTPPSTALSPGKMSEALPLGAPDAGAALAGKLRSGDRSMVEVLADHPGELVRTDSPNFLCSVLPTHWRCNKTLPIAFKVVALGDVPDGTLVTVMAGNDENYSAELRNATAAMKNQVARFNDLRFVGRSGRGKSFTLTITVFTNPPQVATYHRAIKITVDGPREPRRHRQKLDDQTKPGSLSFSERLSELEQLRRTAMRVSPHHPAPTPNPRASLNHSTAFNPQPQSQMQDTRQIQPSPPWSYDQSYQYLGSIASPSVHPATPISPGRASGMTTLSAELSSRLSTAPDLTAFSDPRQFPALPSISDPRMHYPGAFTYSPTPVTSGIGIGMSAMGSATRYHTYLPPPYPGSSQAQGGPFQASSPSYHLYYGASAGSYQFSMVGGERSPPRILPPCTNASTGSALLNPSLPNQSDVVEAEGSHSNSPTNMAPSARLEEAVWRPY
Target sequence (Q13951 whole entry, looked up, the tested form may be a part): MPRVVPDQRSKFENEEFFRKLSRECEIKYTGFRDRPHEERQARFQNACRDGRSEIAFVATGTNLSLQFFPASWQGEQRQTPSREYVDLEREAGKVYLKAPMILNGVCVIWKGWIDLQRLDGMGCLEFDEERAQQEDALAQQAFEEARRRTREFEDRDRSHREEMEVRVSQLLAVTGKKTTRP
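Measured by: fluorescence energy transfer, 422 nm excitation, 530/480 nm emission; Assay system: Cerulean-Runt domain; Medium: Tris pH 7.5 buffer with BSA; Measure: loss of energy transfer signal; Controls: 5 µM unlabeled CBFb as full-inhibition high control; Incubation: protein complex preformed 1 h, compound exposure 1 h, room temperature, dark.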
Runt-SMMHC FRET: inhibitors of human RUNX1 Runt domain binding to CBFb-SMMHC | inhibition, % at 20 µM | 0.74% of 220,000 active | Cerulean-Runt/Venus-CBFb-SMMHC FRET ratio 530/480, 1 h;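 active means mean inhibition across duplicate retests at 20 µM reaching about 50%, limit read from the data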;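 further: 0% = DMSO wells and 100% = wells with excess untagged CBFb-SMMHC; inhibitors lower the FRET ratio by blocking Runt binding to CBFb-SMMHC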
PKD1 kinase inh: blocks activity of human protein kinase D1. 0.056% of 200,000 active. Q15139. PKD1 kinase fluorescence polarization assay. inhibition, % (concentration not given with the values)
EBV gp42 block: EBV gp42 inhibition; Q1HVG2; Fluorescence polarization binding assay, mP read-out; inhibition, % (tested at 21.74 µM); 0.42% of 220,000 active
RanGTP-Imp inh: inhibitors of RanGTP-importin-beta interaction, primary screen, biochemical, FRET, CFP-Ran, YFP-importin-beta, homogeneous. 1.1% of 300,000 active. cell-free CFP-Ran/YFP-importin-beta FRET ratio. inhibition, % (concentration not given with the values). AID 2216;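 active means more than half of the replicate wells show a fall in the fluorescence ratio signal beyond about 16%, limit read from the data, passing the limit was not always enough; inconclusive means exactly half of the replicate wells pass the set limit; inactive means fewer than half of replicates pass the limit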;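 further: 0% = DMSO wells and 100% = Ran loaded with GDP instead of GTP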
* hit, by the source's call; ? = inconclusive; . = not tested or not shown. This is a sample that favours compounds with a hit; in the whole collection about 2% have one here. Unless noted, no stated cut-off is given here; in the data, active means inhibition above about 50%; inactive means the rest.

SMILES	MEX-5 binding	Runt-CBFb FRET	Runt-SMMHC FRET	PKD1 kinase inh	EBV gp42 block	RanGTP-Imp inh
COCCNC(=O)c1ccc(CS(=O)(=O)c2cccc(C(F)(F)F)c2)o1	1.0	.	.	.	.	-3.9
C=CCn1c(=N)c(S(=O)(=O)c2ccc(C)c(C)c2)cc2c(=O)n3ccccc3nc21	?	.	.	.	.	159.6*
CN1CCN(C(=O)c2cc3nc(-c4ccc(Cl)cc4)cc(C(F)(F)F)n3n2)CC1	0.3	-5.2	0.4	-3.4	-17.7	-0.7
CCOC(=O)C1(Cc2cccc(OC)c2)CCN(Cc2cccc3cnccc23)CC1	-0.7	6.3	6.4	0.9	-15.0	86.0*
Cc1cccc2cc(C#N)c(N3CCC(O)CC3)nc12	0.2	35.5	70.6*	3.8	-0.6	28.5*
CC(=O)Nc1nc(Cn2nnc(-c3ccc4c(c3)OCO4)n2)nc(N(C)C)n1	1.1	.	-0.4	8.3	10.3	0.4
CN(C)c1ccc(/C=C/C(=O)c2cccc(Br)c2)cc1	?	-233.6	-281.3	-4.9	144.0*	-27.7
COc1ccc(/C=N/N=C2/CC(C)(C)Cc3n[nH]c(=O)cc32)cc1	-81.3*	-2.0	-10.4	3.2	70.4*	4.0
COC(=O)c1ccc(Cl)c(NC(=O)CN(c2ccccc2)S(=O)(=O)c2ccc(OC)cc2)c1	-1.4	-2.0	1.2	-3.6	-3.6	2.3
CCc1c(C)c(C#N)c2nc3ccccc3n2c1NCc1ccco1	-5.7	21.4	71.6*	-8.0	-6.5	?
Cc1ccccc1NC(=O)c1ccc2nc(N3CCOCC3)sc2c1	-0.6	.	.	.	.	1.1
COc1cc([N+](=O)[O-])ccc1NC(=O)CN1CCOCC1	-3.2	-2.7	-1.2	10.1	-7.4	2.8
NC(=O)CSc1nc2c(sc3ccccc32)c(=O)n1CCCC(=O)NCC1CCCO1 (stereo not drawn)	0.1	-0.9	0.6	.	-8.7	-0.1
CC(=O)Nc1ccc(N(C(=O)Cc2cccs2)C(C(=O)NC2CCCC2)c2ccncc2)cc1 (stereo not drawn)	-0.1	.	.	.	.	-3.9
CN(C)/C=C1/Sc2ccccc2C1=O	3.8	27.7	61.6	9.4	-15.9	18.5*
COc1ccc(C2C3=C(CC(C)(C)CC3=O)N(CCN3CCOCC3)C3=C2C(=O)CC(C)(C)C3)cc1	-1.7	90.7*	81.2*	.	-15.1	71.5*
Cn1c2c(c(=O)n(C)c1=O)[C@@]1(C(=O)Nc3ccccc31)C(C#N)=C(N)O2	1.7	-6.2	2.2	24.4	-4.7	0.6
COc1cc(C2CC(c3cccnc3)=NN2c2ccc(F)cc2)cc(OC)c1OC (stereo not drawn)	-1.4	25.5	87.2*	-4.4	0.8	.
O=c1c2ccccc2c2ccccc2c(=O)n1Cc1cccnc1	-0.5	-1.0	0.2	-3.7	1.6	-1.1
CN(C(=O)C1CCCC1)C1CCS(=O)(=O)C1 (stereo not drawn)	0.0	.	.	.	.	0.4
COCCCNC(=O)/C(C#N)=C/c1c(N2CCN(C)CC2)nc2ccccn2c1=O	-0.3	.	.	.	.	87.2*
C/C(=N/NC(=O)CC1N=C(Cc2ccccc2)NNC1=O)c1cccnc1 (stereo not drawn)	1.1	-2.3	3.6	-2.4	-10.4	1.1
COc1ccc(/C=C2\SC(=S)N(CCCC(=O)Nc3ccccn3)C2=O)cc1OC	-21.0	-41.5	-161.9	-2.0	75.9*	-15.5
Fc1ccc(-c2ncc3ccccn23)cc1	1.4	1.8	1.4	0.5	-13.7	1.4
C[C@@H]1O[C@@H](Oc2c(-c3cc(O)c(O)c(O)c3)oc3cc(O)cc(O)c3c2=O)[C@H](O)[C@H](O)[C@H]1O	-57.5*	-26.0	-29.3	24.3	-4.0	-1.2
SMILES	MEX-5 binding	Runt-CBFb FRET	Runt-SMMHC FRET	PKD1 kinase inh	EBV gp42 block	RanGTP-Imp inh
O=C(Nc1ncc2c(n1)-c1ccccc1CC2)C1CC1	-0.2	0.9	-2.6	0.3	-2.4	4.6
CCN1C(=O)/C(=C/c2c(C)nn(C)c2C)SC1=S	-30.2*	-4.5	-9.4	-10.2	-2.3	?
CC1(C)CC(=O)C2=C(C1)N(CCN1CCOCC1)C1=C(C(=O)CC(C)(C)C1)C2c1ccc(Cl)cc1	2.3	77.1*	88.1*	.	-6.4	127.3*
CCc1ccccc1NC(=O)/C(C#N)=C\c1ccc(Sc2ccccc2)o1	1.4	-5.7	-28.0	-2.7	-10.3	16.2*
O=C1/C(=C/c2ccco2)CCc2ccccc21	2.4	12.8	5.4	-0.9	-3.6	2.1
COc1ccc(N2CCN(C(=O)CCN3C(=S)NC(C)(C)CC3C)CC2)cc1 (stereo not drawn)	2.5	0.5	-0.7	-3.7	-8.5	-0.2
NNc1nc2c(-c3ccc(Cl)cc3)nnn2c2ccccc12	1.9	5.1	0.5	-1.8	-11.7	-5.0
N#Cc1c2c(c(-c3ccco3)[nH]c1=O)CCCC2	-2.8	9.0	0.4	1.8	-4.4	3.0
O=C(Nc1cccc([N+](=O)[O-])c1)c1ccccc1	-1.0	-0.1	-4.9	.	-3.3	8.8
Cc1ccc2nc3c(cc(C(=O)NCC4CCCO4)c(=N)n3CC3CCCO3)c(=O)n2c1 (stereo not drawn)	-13.8	.	.	.	.	174.9*
COCCCNC(=S)N1CCN(c2ccccc2)CC1	0.4	0.2	0.1	3.7	-12.3	6.9
CCOc1cccc(OCCOCCNC(C)(C)C)c1	-0.3	-0.8	-6.7	4.2	-8.4	-1.1
O=C(c1ccc(Br)cc1)N1CCN(Cc2ccccc2)CC1	2.1	.	.	.	.	-2.3
CCOC(=O)C1=C(N)OC2=C(C(=O)CCC2)C1c1ccc(C)s1 (stereo not drawn)	0.6	-0.4	-5.8	-8.0	1.0	?
O=C(Nc1cccc(S(=O)(=O)N2CCCCC2)c1)C1CC(=O)N(Cc2ccco2)C1 (stereo not drawn)	0.2	1.2	-3.2	-1.0	-13.7	40.4*
COc1ccc(-c2noc3c2-c2nc(-c4ccccc4F)sc2CC3)cc1	-0.4	.	.	.	.	?
Cc1ccccc1C1=N/C(=C/c2cccs2)C(=O)O1	-27.5*	-0.6	-6.7	-3.9	7.0	2.0
COc1ccc2c(c1)NC(c1ccc(N(C)C)cc1)c1cccn1-2 (stereo not drawn)	-19.4	21.2	47.3	.	-8.3	41.6*
CC1CCN(C(=O)CSc2nc3ccccc3s2)CC1	-1.4	2.8	2.4	-4.4	-22.6	28.1*
CCOC(=O)CN1C(=O)S/C(=C\c2ccc(-c3cccc(C(=O)O)c3C)o2)C1=O	1.4	.	.	.	.	8.4
N=c1c(C(=O)NC2CCCCC2)cc2c(=O)n3ccccc3nc2n1CC1CCCO1 (stereo not drawn)	-9.5	.	.	.	.	171.5*
Cc1cc(NCCOCCO)n2c(nc3ccccc32)c1C#N	0.4	.	.	.	.	21.3*
CC1CN(c2nc3ccccn3c(=O)c2/C=C(\C#N)C(N)=O)CC(C)O1 (stereo not drawn)	0.1	93.8*	7.9	.	1.1	-1.4
COc1cc2c(cc1OC)C(c1ccccc1Cl)N(C)CC2 (stereo not drawn)	3.7	.	.	.	.	-1.8
Cn1c(=O)c(Oc2ccc(F)cc2)c(O)c2ccccc21	-2.3	1.3	2.3	-9.0	-24.1	4.9
c1ccc2c(NCCCN3CCOCC3)c3ccccc3nc2c1	.	98.7*	91.5*	-4.0	-18.8	.

Screens as filed in PubChem.
